From PubChem BioAssay
Only some compounds are listed: those with a hit (about 5.2% of all), similar ones and a draw of the others.
ALR inh: inhibitors of human sulfhydryl oxidase ALR; P55789; purified ALR, DTT oxidation, H2O2 HRP-luminol luminescence; inhibition, % (test concentration not listed); 3.8% of 290,000 active;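 active = mean replicate inhibition above about 79%, with every replicate also reaching it, limit read from the data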
Target sequence (P55789 whole entry, looked up): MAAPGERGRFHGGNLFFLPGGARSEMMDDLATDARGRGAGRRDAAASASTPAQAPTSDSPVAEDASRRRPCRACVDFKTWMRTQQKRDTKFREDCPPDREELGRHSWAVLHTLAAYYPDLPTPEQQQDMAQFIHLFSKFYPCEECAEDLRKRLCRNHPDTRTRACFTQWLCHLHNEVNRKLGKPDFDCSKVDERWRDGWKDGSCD
ZTA DNA inh: blocks Epstein-Barr virus ZTA, an EBNA-1 counter-screen; ZTA-DNA binding, fluorescence polarization; AID 2234; 0.15% of 320,000 active; inhibition, % at 11 µM; P03206; in the data active = inhibition above about 33%
Target sequence (P03206 whole entry, looked up): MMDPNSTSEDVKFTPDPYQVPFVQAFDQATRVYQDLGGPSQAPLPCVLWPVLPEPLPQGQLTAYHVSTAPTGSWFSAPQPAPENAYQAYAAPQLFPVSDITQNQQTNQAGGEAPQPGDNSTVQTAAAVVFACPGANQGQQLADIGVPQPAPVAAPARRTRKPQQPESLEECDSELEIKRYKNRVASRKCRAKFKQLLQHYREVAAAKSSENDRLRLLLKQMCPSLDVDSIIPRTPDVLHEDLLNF
NS3 helicase inh: inhibitors of Hepatitis C virus NS3 helicase; inhibition, % at 10.9 µM; AID 1800; NS3 helicase DNA unwinding, Cy5 molecular beacon fluorescence; 0.56% of 290,000 active;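 active = inhibition above the mean of all tested compounds plus 3 SD, set per campaign, cut at about 35% in these data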
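System: HCV NS3 helicase fragment; control set: DMSO and thioflavine S; technique: Cy5 fluorescence at 0 and 60 min, beacon hairpin quenching; reagent: beacon DNA duplex substrate plus ATP; replicates: singlicate; schedule: 1 h reaction at 25 °C, ATP-initiated; medium: MOPS buffer pH 6.5 with MgCl2, DTT, Tween20, BSA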
M18AAP inhibitor: PfM18AAP enzyme inhibition. recombinant PfM18AAP, H-Glu-NHMec fluorogenic cleavage. inhibition, % at 7.35 µM. 1.2% of 290,000 active;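 active = inhibition above the campaign mean inhibition over all tested compounds plus 3 SD, cut at about 28% in these data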
EBNA-1 inhibitor: blocks EBNA-1 binding to DNA; EBNA-1 DNA binding, fluorescence polarization; inhibition, % at 14.8 µM; 0.34% of 300,000 active; AID 1950; in the data active = inhibition above about 28%
core dimer inh: HCV core protein dimerization inhibition; TR-FRET GST/Flag-core106 dimerization, 1536-well; inhibition, % at 5 µM; 0.33% of 300,000 active; AID 1899;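 active = inhibition above the mean of all tested compounds plus 3 SD, set per screening campaign, cut at about 45% in these data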
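System: GST-tagged and Flag-tagged HCV core protein residues 1-106 / Input: core106 proteins, GST 13.5 nM and Flag 17 nM / Buffer or medium: KF-containing HEPES buffer, pH 7.45, DTT, CHAPS, BSA / Probe or stimulus: Eu-anti-GST and XL665-anti-Flag labelled anti-tag antibodies / Schedule: 4 h, 22.5 °C incubation / Technique: TR-FRET 671 and 617 nm emission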
A number is an active result.

Screening CC(NC(=O)C(=O)N1CCCCC1)C(c1cccs1)N1CCN(c2ccc(F)cc2)CC1 (stereo not drawn) returned ALR inh 98, ZTA DNA inh inactive, NS3 helicase inh inactive, M18AAP inhibitor inactive, EBNA-1 inhibitor inactive and core dimer inh inactive.
`O=C(NNC(=S)Nc1ccc(Br)cc1Cl)c1ccncc1` gave ALR inh inactive, ZTA DNA inh inactive, NS3 helicase inh inactive, M18AAP inhibitor inactive, EBNA-1 inhibitor inactive and core dimer inh inactive.
`O=[N+]([O-])c1cccnc1N/N=C/c1ccccc1O` gave ALR inh inactive, ZTA DNA inh inactive, NS3 helicase inh inactive, M18AAP inhibitor inactive, EBNA-1 inhibitor inactive and core dimer inh inactive.
`O=C(Nc1ccccc1N1CCCC1)c1cccc(F)c1` gave ALR inh 99, ZTA DNA inh inactive, NS3 helicase inh inactive, M18AAP inhibitor inactive, EBNA-1 inhibitor inactive and core dimer inh inactive.
O=[N+]([O-])c1ccc(S(=O)(=O)c2ccccc2)nc1 was read as ALR inh 98, ZTA DNA inh inactive, NS3 helicase inh inactive, M18AAP inhibitor inactive, EBNA-1 inhibitor inactive and core dimer inh inactive.
For CCC(C)N(C(=O)c1csnn1)C(C(=O)NCc1ccc(F)cc1)c1ccccc1F (stereo not drawn) the results were ALR inh inactive, ZTA DNA inh inactive, NS3 helicase inh inactive, M18AAP inhibitor inactive, EBNA-1 inhibitor inactive and core dimer inh inactive.
For CN1/C(=C\C=Nc2ccc3ccccc3c2)C(C)(C)c2ccccc21 the results were ZTA DNA inh inactive, NS3 helicase inh inactive, M18AAP inhibitor inactive, EBNA-1 inhibitor inactive and core dimer inh inactive.
Screening CCNC(=O)CCSc1nc2cc(Cl)ccc2o1 returned ALR inh 90, ZTA DNA inh inactive, NS3 helicase inh inactive, M18AAP inhibitor inactive, EBNA-1 inhibitor inactive and core dimer inh inactive.
For CCC(Oc1ccccc1)C(=O)Nc1ncc([N+](=O)[O-])s1 (stereo not drawn) the results were ALR inh 97, ZTA DNA inh inactive, NS3 helicase inh inactive, M18AAP inhibitor inactive, EBNA-1 inhibitor inactive and core dimer inh inactive.
CC(=O)N(C(C)=O)n1c(C)nc2sc3c(c2c1=O)CCCC3 was read as ALR inh 97, ZTA DNA inh inactive, NS3 helicase inh inactive, M18AAP inhibitor inactive, EBNA-1 inhibitor inactive and core dimer inh inactive.
`O=C(CSc1nnc(CNC(=O)c2ccc(F)cc2)o1)Nc1ccc2c(c1)OCCO2` gave ALR inh inactive, ZTA DNA inh inactive, NS3 helicase inh inactive, M18AAP inhibitor inactive, EBNA-1 inhibitor inactive and core dimer inh inactive.
`COC(=O)c1ccc(CNC(=O)Cn2nnnc2CN(C)C(C)C)cc1` gave ALR inh inactive, ZTA DNA inh inactive, NS3 helicase inh inactive, M18AAP inhibitor inactive, EBNA-1 inhibitor inactive and core dimer inh inactive.
`CCOC(=O)N1CCC(NC(=O)c2cccc3c2C(=O)N(c2ccc(OC)cc2)C3)CC1` gave ZTA DNA inh inactive, NS3 helicase inh inactive, M18AAP inhibitor inactive, EBNA-1 inhibitor inactive and core dimer inh 59.4.
Screening COc1ccc(CCC(=O)NNC(=O)Nc2cccc(Cl)c2)cc1 returned ALR inh inactive, NS3 helicase inh inactive and M18AAP inhibitor inactive.
Cc1ccc(-c2nc(CSc3nc4ccccc4c(=O)n3CCO)cs2)cc1 was read as ALR inh 98, ZTA DNA inh inactive, NS3 helicase inh inactive, M18AAP inhibitor inactive, EBNA-1 inhibitor inactive and core dimer inh inactive.
For Clc1ccc(CSc2nnnn2-c2ccc3c(c2)OCO3)c(Cl)c1 the results were ALR inh inactive, ZTA DNA inh inactive, NS3 helicase inh inactive, M18AAP inhibitor inactive, EBNA-1 inhibitor inactive and core dimer inh inactive.
Screening COc1ccc(C(=O)CSc2nn3c(=O)c(C(C)(C)C)nnc3s2)cc1 returned ALR inh 97, ZTA DNA inh inactive, NS3 helicase inh inactive, M18AAP inhibitor inactive, EBNA-1 inhibitor inactive and core dimer inh inactive.
COc1cc(C2C(C#N)=C(N)N(c3cccnc3)C3=C2C(=O)CCC3)ccc1O (stereo not drawn) was read as ALR inh inconclusive, ZTA DNA inh inactive, NS3 helicase inh inactive, M18AAP inhibitor inactive, EBNA-1 inhibitor inactive and core dimer inh inactive.
`CCOC(=O)C1=C(c2ccccc2)NC(=O)NC1c1ccc(OC)cc1` (stereo not drawn) gave ALR inh inactive, ZTA DNA inh inactive, NS3 helicase inh inactive, M18AAP inhibitor inactive, EBNA-1 inhibitor inactive and core dimer inh inactive.
